Results taken from paper PMC3747510 (Scientific Reports, 2013).
Where a chain is given by its changes, count along the chain named.

Tests used:
[1] = target: T1, SpLeuRS D344A (Streptococcus pneumoniae serotype 4, UniProt Q97SS0, D344A); assay: Aminoacylation by SpLeuRS D344A mutant; format: biochemical; details: 50 μM ZCL039
T1 sequence (Q97SS0 1-833 D344A): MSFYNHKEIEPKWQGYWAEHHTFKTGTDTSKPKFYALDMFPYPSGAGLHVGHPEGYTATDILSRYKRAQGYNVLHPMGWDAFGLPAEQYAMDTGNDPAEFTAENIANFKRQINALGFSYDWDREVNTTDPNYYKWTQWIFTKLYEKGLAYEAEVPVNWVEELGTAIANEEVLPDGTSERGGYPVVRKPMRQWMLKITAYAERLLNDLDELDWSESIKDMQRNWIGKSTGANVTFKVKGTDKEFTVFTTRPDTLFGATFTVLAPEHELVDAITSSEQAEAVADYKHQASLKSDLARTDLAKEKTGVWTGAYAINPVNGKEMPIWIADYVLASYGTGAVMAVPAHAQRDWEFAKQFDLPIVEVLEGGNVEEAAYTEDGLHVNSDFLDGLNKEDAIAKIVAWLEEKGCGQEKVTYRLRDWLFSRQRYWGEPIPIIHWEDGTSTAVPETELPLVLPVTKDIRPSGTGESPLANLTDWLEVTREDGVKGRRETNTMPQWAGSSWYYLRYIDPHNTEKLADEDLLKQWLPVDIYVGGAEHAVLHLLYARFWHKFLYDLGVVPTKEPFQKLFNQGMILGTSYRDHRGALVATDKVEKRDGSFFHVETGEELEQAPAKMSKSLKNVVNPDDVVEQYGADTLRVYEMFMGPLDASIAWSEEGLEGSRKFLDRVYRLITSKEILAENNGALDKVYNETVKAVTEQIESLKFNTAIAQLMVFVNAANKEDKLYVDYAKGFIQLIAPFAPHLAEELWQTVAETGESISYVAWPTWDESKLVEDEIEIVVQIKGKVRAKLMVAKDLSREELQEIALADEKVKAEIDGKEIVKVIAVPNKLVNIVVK
In short: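 Aminoacylation at 37°C, started with 4 mM ATP. Point mutants were made by site-directed mutagenesis. The MmLinker chimera has CP1 Lys226–Thr411 replaced by a nonapeptide. Means of three independent experiments.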

[2] = target: T2, SpLeuRS C399S (Streptococcus pneumoniae serotype 4, UniProt Q97SS0, W399S); assay: Aminoacylation and deacylation by SpLeuRS C399S mutant; format: biochemical; details: 50 μM ZCL039
T2 sequence (Q97SS0 1-833 W399S): T1 sequence (Q97SS0 1-833 D344A) with A344D, W399S

OB1OCc2ccc(C(O)c3ccccc3)cc21 (centres unmarked) [ZCL039, [6-(1-phenyl-1-hydroxylmethyl)]-1,3-dihydro-1-hydroxy-2,1-benzoxaborole]
Effect of D344A mutation on sensitivity of SpLeuRS to ZCL039 [1]: reduced the sensitivity | Sensitivity of C399S mutant to ZCL039 [2]: comparable to the wild-type SpLeuRS
